Experimental data reported in paper PMC3790193 (British Journal of Cancer, 2013).
Where two headings read alike, the source gives them in different places. Blank lines part the entries; values can stand above or below the molecule they belong to.

Key:
Calu-6 tumours [1] = assay: Gene expression in lung tumours; format: in vivo, Rowett nude rats
How it was run: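 Male nude rats (8–10 weeks) given orotracheal Calu-6 cells. From week 3 they received saline, 2 mg kg−1 i.p., or 0.6 mg kg−1 aerosol on 4 consecutive days for 4 weeks. Five tumours from each of four rats per group; RNA by TRI-reagent, 1 μg reverse transcribed; TaqMan qPCR normalised to GAPDH. 2−ΔΔCt relative to vehicle tumours; triplicate assays; mean±s.e.m.; two-sample t-test.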

[2] = format: in vivo, Rowett nude rats; details: for half-life / AUC: male, Rowett nude (Cr:NIH-ru), rat
How it was run: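 Male Rowett nude rats dosed once with drug in saline: 2 mg kg−1 i.p., or aerosol over 90 min nose-only (0.6 mg kg−1 deposited). Deposited dose = aerosol concentration × minute volume × time × deposition fraction (~10%) ÷ body weight. Three rats per group killed at each of 11 times over 96 h. Plasma and lung extracted by solid-phase extraction; LC/MS/MS on C18 column (25 °C), positive ESI. Non-compartmental analysis of per-time-point means.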

Calu-6 tumours [3] = assay: Gene methylation profiling of tumours; format: in vivo, Rowett nude rats
How it was run: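 Bisulphite-treated DNA from Calu-6 lung tumours (three per rat, four rats per group: vehicle, i.p. or aerosol) run on HM450K arrays. Normal bronchial epithelial lines from three never smokers used as reference. Probes from 200 bp 5′ of TSS through 5′-UTR; X, Y and imprinted genes excluded. Background corrected by normal-exponential method; β-values 0–1. Genes with normal β ⩾0.2 excluded. Vehicle β ⩾0.45 counted as methylated; ⩾20% β drop counted as demethylation.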

Calu-6 cells [4] = assay: Orthotopic lung cancer model, tumour burden; format: in vivo, Rowett nude rats; details: for reduction in tumour burden: vs vehicle
How it was run: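 Calu-6 cells instilled orotracheally into male nude rats. From 3 weeks, groups of 20 received saline, 2 mg kg−1 i.p., or 0.6 mg kg−1 aerosol on 4 consecutive days over 4 weeks. At 7 weeks, lungs weighed; burden = tumour-bearing minus normal lung weight (rats without tumour cells). Lungs inflated with 10% neutral-buffered formalin at 25 cm for 6 h; 5-μm paraffin sections, H&E. t-test/ANOVA.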

Calu-6 cells [5] = details: systemic delivery, previous study; ref Belinsky et al, 2011; cited from earlier work
Aerosol characterisation = format: physicochemical; details: nebulised solution 5 mg ml^−1, Pari LC Plus nebulisers
How it was run: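 Aerosol from a 5 mg ml−1 solution made by three jet nebulisers, piped through a ~24 in, 1.58-cm stainless tube into a 52-port flow-past nose-only chamber (exhaust ~14 l min−1). Concentration measured gravimetrically on membrane filters. Particle size sampled from the breathing zone with a Mercer-style cascade impactor at ~2.0 l min−1; MMAD calculated from the impactor data.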

lung cancer = details: nebuliser, ref Lemarie et al, 2011, cited from earlier work
[6] = aerosol, 0.6 mg kg^−1 inhaled deposited dose, 90 min nose-only, single dose
[7] = plasma, inhaled or intranasal, 0.6 mg/kg
[8] = systemic, intraperitoneal injection 2 mg kg^−1, single dose

AUC Lung [2, 6]: 8460 ng·h/mL
Concentrationmax Lung [2, 6]: 7883 ng/mL
Concentrationmax Plasma [2, 6]: 893 ng/mL
half-life ([2]; lung, inhaled or intranasal, 0.6 mg/kg): 110 min
half-life ([2]; lung, ip, 2 mg/kg): 8.4 min
AUC [2, 7]: 1890 ng·h/mL
half-life [2, 7]: 74.4 min
AUC ([2]; plasma, ip, 2 mg/kg): 19100 ng·h/mL
half-life ([2]; plasma, ip, 2 mg/kg): 25.2 min
AUC Lung [2, 8]: 1082 ng·h/mL
Concentrationmax Lung [2, 8]: 2147 ng/mL
Concentrationmax Plasma [2, 8]: 15 492 ng ml^−1
weight gain of rats (Calu-6 cells [4]; irrespective of treatment route): 15–20%
average MMAD (mean mass aerodynamic diameter) (Aerosol characterisation): 0.71 μm
SMILES: Nc1ncn([C@@H]2O[C@H](CO)[C@@H](O)[C@H]2O)c(=O)n1 [5-Aza, 5-azacytidine]
effect on the expression of Bik (Calu-6 tumours [1]; aerosol delivery compared with systemic delivery, P<0.001): more profound effect
expression of p21 (WAF1) (Calu-6 tumours [1]; following systemic or aerosol delivery): increased to a similar extent
average number of genes showing ⩾20% demethylation (Calu-6 tumours [3]; aerosol delivery): 521 genes
genes classified as methylated in the Calu-6 tumours that responded (Calu-6 tumours [3]; aerosol delivery, on average): approximately 50%
genes commonly demethylated in 75% of tumours (Calu-6 tumours [3]; aerosol exposure): 501 genes
genes in common across all tumours demethylated ⩾20% (Calu-6 tumours [3]; aerosol-treated rats): 300 genes
average number of genes showing ⩾20% demethylation (Calu-6 tumours [3]; systemic delivery): 352 genes
genes commonly demethylated in 75% of tumours (Calu-6 tumours [3]; systemic exposure): 275 genes
genes in common across all tumours demethylated ⩾20% (Calu-6 tumours [3]; systemic treatment): 20 genes
Lung weight, mean±s.d. (Calu-6 cells [4]; aerosol 0.6 mg kg^−1, 4 consecutive days over 4 consecutive weeks, N=17): 3.72 ± 0.82 g
reduction in tumour burden (Calu-6 cells [4]; aerosol delivery over 4 weeks): 29%
removal of the pleomorphic cell population of tumours (Calu-6 cells [4]; inhaled delivery, histology (not shown)): equally effective as systemic delivery
Lung weight, mean±s.d. (Calu-6 cells [4]; systemic 2 mg kg^−1, 4 consecutive days over 4 consecutive weeks, N=18): 3.58 ± 0.95 g
reduction in tumour burden (Calu-6 cells [4]; systemic delivery over 4 weeks): 34%
pleomorphic cell population in residual tumour (Calu-6 cells [5]): < 5 % of the residual tumour

SMILES: Nc1ccn([C@@H]2O[C@H](CO)[C@@H](O)C2(F)F)c(=O)n1 [Gemcitabine]
total dose delivered to the lungs, on average (lung cancer; 1 day per week for 9 consecutive weeks): 42±16%
toxicity (lung cancer): no haematologic toxicity, nephrotoxicity, or neurotoxicity were observed
